ChEMBL document CHEMBL4011617, “Ugi Reaction-Derived α-Acyl Aminocarboxamides Bind to Phosphatidylinositol 3-Kinase-Related Kinases, Inhibit HSF1-Dependent Heat Shock Response, and Induce Apoptosis in Multiple Myeloma Cells” (J Med Chem, 2017)
The source made the active and inactive calls.

Assays:
[1] = tested on: INA-6; assay: Downregulation of NVP-AUY922-induced HSF-1 protein expression in human INA-6 cells at 10 uM preincubated for 4 hrs followed by NVP-AUY922 addition measured after 4 hrs by Western blot method; type: functional, cell-based
In short: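 INA-6 cells received the dual DNA-PK/mTOR inhibitor for 4 h, then 10 nM NVP-AUY922 was added for another 4 h. Protein lysates were Western blotted for HSF1, phospho-HSF1, HSP72 and HSP27, with α-tubulin as the loading control.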

[2] = tested on: INA-6; assay: Inhibition of heat shock response in human INA-6 cells assessed as reduction in HSF-1 mediated upregulation of the HSP72 mRNA expression at 10 uM preincubated for 4 hrs followed by HSP90 inhibitor and HSR inducer NVP-AUY922 addition measured after 4 hrs by RT-PCR method; type: functional, cell-based
In short: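 Cells pretreated 4 h with NU7441, then 10 nM NVP-AUY922 added for 4 h. Total mRNA isolated; HSF1 and HSP72 levels determined by RT-PCR and normalized to α-tubulin.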

[3] = biological target: T1, Heat shock factor protein 1 (Homo sapiens) (UniProt Q00613); assay: Inhibition of NVP-AUY922-induced HSF-1 phosphorylation in human INA-6 cells at 10 uM preincubated for 4 hrs followed by NVP-AUY922 addition measured after 4 hrs by Western blot method; type: cell-based
T1 sequence (whole entry): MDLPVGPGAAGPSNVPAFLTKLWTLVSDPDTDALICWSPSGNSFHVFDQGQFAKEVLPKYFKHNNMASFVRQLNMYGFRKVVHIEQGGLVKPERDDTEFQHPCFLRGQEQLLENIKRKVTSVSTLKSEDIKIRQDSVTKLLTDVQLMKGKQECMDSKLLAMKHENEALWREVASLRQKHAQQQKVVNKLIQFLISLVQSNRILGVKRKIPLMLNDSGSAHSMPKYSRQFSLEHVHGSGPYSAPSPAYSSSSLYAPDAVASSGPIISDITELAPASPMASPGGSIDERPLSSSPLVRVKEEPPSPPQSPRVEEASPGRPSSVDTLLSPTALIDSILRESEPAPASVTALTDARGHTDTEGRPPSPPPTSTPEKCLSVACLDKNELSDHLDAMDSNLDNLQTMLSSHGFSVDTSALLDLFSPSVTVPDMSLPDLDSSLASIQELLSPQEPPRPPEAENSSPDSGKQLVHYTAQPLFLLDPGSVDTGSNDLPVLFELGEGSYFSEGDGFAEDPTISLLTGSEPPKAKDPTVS
In short: (§1)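 INA-6 cells given the dual DNA-PK/mTOR inhibitor NU7441 for 4 h, then co-treated with 10 nM NVP-AUY922 for 4 h more. Protein lysates analysed by Western blot for HSF1, phospho-HSF1, HSP72 and HSP27, with α-tubulin as loading control.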

[4] = tested on: INA-6; assay: Inhibition of heat shock response in human INA-6 cells assessed as reduction in HSF-1 mediated upregulation of the HSP72 protein expression at 10 uM preincubated for 4 hrs followed by HSP90 inhibitor and HSR inducer NVP-AUY922 addition measured after 4 hrs by Western blot method; type: functional, cell-based; in short: as §1
[5] = tested on: INA-6; assay: Downregulation of NVP-AUY922-induced HSF-1 mRNA expression in human INA-6 cells at 10 uM preincubated for 4 hrs followed by NVP-AUY922 addition measured after 4 hrs by RT-PCR method; type: functional, cell-based
In short: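 INA-6 myeloma cells were treated with the dual DNA-PK/mTOR inhibitor for 4 h, then co-treated with 10 nM NVP-AUY922 for a further 4 h. Total RNA was isolated and HSF1 and HSP72 mRNA was measured by RT-PCR. Values were normalized to α-tubulin.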

O=c1cc(N2CCOCC2)oc2c(-c3cccc4c3sc3ccccc34)cccc12
active: Activity [1] | inhibition [2] | inhibition [3] | inhibition [4] | Activity [5]
